# Measured values reported in ChEMBL document CHEMBL4689842, “EUbOPEN Chemogenomics Library wave 1” (2021).
# System: HEK-293T
# Test: Multiplex assay against HEK293T;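 as to Population Tubulin-Different-Phenotype (%): share of the cells with healthy nuclei that show this phenotype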
# Type: toxicity, cell-based
# Conditions: human
# In short: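 Per cents of healthy-nucleus cells form the tubulin, mitochondrial-mass and membrane-permeability phenotype values. Live cells were stained at seeding with Hoechst33342, BioTracker Green Microtubule Cytoskeleton Dye, MitoTracker Red and Annexin V Alexa Fluor 680. After compound addition they were imaged on a CQ1 microscope at 37°C and 5% CO2, and CellPathfinder machine-learning gating split them into Hoechst high-intensity objects or normal cells, normal cells into healthy, pyknosed or fragmented nuclei, and pyknosed cells into mitotic or apoptotic.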
# [1] = 12 h, 1 µM, compound concentration 1 uM, replicate 1
# [2] = 12 h, 1 µM, compound concentration 1 uM, replicate 2
# [3] = 12 h, 10 µM, compound concentration 10 uM, replicate 1
# [4] = 12 h, 10 µM, compound concentration 10 uM, replicate 2
# [5] = 24 h, 1 µM, compound concentration 1 uM, replicate 1
# [6] = 24 h, 1 µM, compound concentration 1 uM, replicate 2
# [7] = 24 h, 10 µM, compound concentration 10 uM, replicate 1
# [8] = 24 h, 10 µM, compound concentration 10 uM, replicate 2
smiles,measurement,setting,value
Cn1nc(C(F)(F)F)cc1-c1cnc(N2CCc3cc(S(=O)(=O)Nc4c(F)cc(Cl)cc4F)cc(N4CCCC4=O)c32)nc1 [TP-020],Population Apoptotic (%),[1],25%
same,Population Fragmented Nuclei (%),[1],10%
same,Population Healthy Nuclei (%),[1],71%
same,Population Hoechst High Intensity Objects (%),[1],10%
same,Population Membrane Permeable-Phenotype (%),[1],6%
same,Population Mitochondria Different-Phenotype (%),[1],9%
same,Population Mitotic Cells (%),[1],74%
same,Population Normal (%),[1],89%
same,Population Pyknosed Nuclei (%),[1],18%
same,Population Tubulin-Different-Phenotype (%),[1],16%
same,Total Cell Count,[1],692
same,Population Apoptotic (%),[2],16%
same,Population Fragmented Nuclei (%),[2],5%
same,Population Healthy Nuclei (%),[2],89%
same,Population Hoechst High Intensity Objects (%),[2],1%
same,Population Membrane Permeable-Phenotype (%),[2],9%
same,Population Mitochondria Different-Phenotype (%),[2],13%
same,Population Mitotic Cells (%),[2],83%
same,Population Normal (%),[2],98%
same,Population Pyknosed Nuclei (%),[2],5%
same,Population Tubulin-Different-Phenotype (%),[2],37%
same,Total Cell Count,[2],1398
same,Population Apoptotic (%),[3],17%
same,Population Fragmented Nuclei (%),[3],14%
same,Population Healthy Nuclei (%),[3],63%
same,Population Hoechst High Intensity Objects (%),[3],11%
same,Population Membrane Permeable-Phenotype (%),[3],2%
same,Population Mitochondria Different-Phenotype (%),[3],2%
same,Population Mitotic Cells (%),[3],82%
same,Population Normal (%),[3],88%
same,Population Pyknosed Nuclei (%),[3],21%
same,Population Tubulin-Different-Phenotype (%),[3],3%
same,Total Cell Count,[3],565
same,Population Apoptotic (%),[4],4%
same,Population Fragmented Nuclei (%),[4],9%
same,Population Healthy Nuclei (%),[4],86%
same,Population Hoechst High Intensity Objects (%),[4],1%
same,Population Mitochondria Different-Phenotype (%),[4],5%
same,Population Mitotic Cells (%),[4],95%
same,Population Normal (%),[4],98%
same,Population Pyknosed Nuclei (%),[4],4%
same,Population Tubulin-Different-Phenotype (%),[4],5%
same,Total Cell Count,[4],1658
same,Population Apoptotic (%),[5],21%
same,Population Fragmented Nuclei (%),[5],10%
same,Population Hoechst High Intensity Objects (%),[5],7%
same,Population Membrane Permeable-Phenotype (%),[5],12%
same,Population Mitochondria Different-Phenotype (%),[5],8%
same,Population Mitotic Cells (%),[5],78%
same,Population Normal (%),[5],92%
same,Population Pyknosed Nuclei (%),[5],8%
same,Population Tubulin-Different-Phenotype (%),[5],31%
same,Total Cell Count,[5],805
same,Population Apoptotic (%),[6],6%
same,Population Fragmented Nuclei (%),[6],12%
same,Population Healthy Nuclei (%),[6],81%
same,Population Hoechst High Intensity Objects (%),[6],1%
same,Population Membrane Permeable-Phenotype (%),[6],13%
same,Population Mitochondria Different-Phenotype (%),[6],6%
same,Population Mitotic Cells (%),[6],93%
same,Population Normal (%),[6],98%
same,Population Pyknosed Nuclei (%),[6],5%
same,Population Tubulin-Different-Phenotype (%),[6],47%
same,Total Cell Count,[6],1839
same,Population Apoptotic (%),[7],26%
same,Population Fragmented Nuclei (%),[7],11%
same,Population Healthy Nuclei (%),[7],77%
same,Population Hoechst High Intensity Objects (%),[7],5%
same,Population Membrane Permeable-Phenotype (%),[7],8%
same,Population Mitochondria Different-Phenotype (%),[7],1%
same,Population Mitotic Cells (%),[7],73%
same,Population Normal (%),[7],94%
same,Population Pyknosed Nuclei (%),[7],10%
same,Population Tubulin-Different-Phenotype (%),[7],7%
same,Total Cell Count,[7],670
same,Population Apoptotic (%),[8],3%
same,Population Fragmented Nuclei (%),[8],26%
same,Population Healthy Nuclei (%),[8],71%
same,Population Hoechst High Intensity Objects (%),[8],3%
same,Population Membrane Permeable-Phenotype (%),[8],5%
same,Population Mitochondria Different-Phenotype (%),[8],0%
same,Population Mitotic Cells (%),[8],96%
same,Population Normal (%),[8],96%
same,Population Pyknosed Nuclei (%),[8],2%
same,Population Tubulin-Different-Phenotype (%),[8],5%
same,Total Cell Count,[8],2801
